Sampled rows, rich in hits. Any-hit rate of the full collection: about 0.85%.
TRPML3 ag – human TRPML3 channel agonists, primary screen, cell-based, HEK293 TRPML3-YFP, Fluo-8 calcium fluorescence, 3 µM. Mucolipin-3 (Homo sapiens), Q8TDD5. 100% = the carbachol control signal. activation, % at 3 µM. hit rate 0.29% among 220,000;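 active = activation above its plate's cutoff, the mean activation of the plate's test wells plus 3 SD, cut at about 12% in these data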;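 note: 0% = DMSO only wells and 100% = carbachol wells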
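Test system: TRPML3-YFP stable HEK293 cells. Doses: single point at 3 µM. Incubation: dye loading 1 h 37 °C then 30 min ambient, 125 s read. Signal: Fluo-8 calcium dye fluorescence, ex 470-495, em 515-575 nm. Measure: percent activation from peak-to-basal fluorescence ratio, scaled between DMSO and carbachol.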
OXTR potentiate – human OXTR potentiators, primary screen, fluorescence, CHO-OTR cells, Fluo-8 calcium; activation, % at 3 µM; hit rate 0.061% among 320,000; AID 2445, 2010; Oxytocin receptor (Homo sapiens), P30559; Fluo-8 calcium fluorescence, potentiator mode; 0% = oxytocin EC15, 100% = EC100;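 active = activation above that plate's cutoff, the mean activation of tested compounds plus 3 SD, cut at about 6.6% in these data, passing the limit was not always enough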;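 note: 100% uses oxytocin at 75 nM as the full agonist control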
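assay system = CHO-OTR cells, human receptor | schedule = compound 6 min at room temperature before oxytocin, 100 s read | detection = Fluo-8 intracellular calcium fluorescence, ex 470-495, em 515-575 nm | evaluation = normalized max/min fluorescence ratio, % activation | control set = EC15 oxytocin alone as 0%, 75 nM oxytocin (EC100) as 100%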
OXTR ag – human OXTR agonists, primary screen, fluorescence, CHO-OTR cells, Fluo-8 calcium; AID 2435, 2010; activation, % at 3 µM; Fluo-8 calcium fluorescence; normalized: DMSO 0%, oxytocin 100%; Oxytocin receptor (Homo sapiens), P30559; hit rate 0.32% among 320,000;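 active = activation above the mean of all tested compounds plus 3 SD, cutoff set per screening run, cut at about 20% in these data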;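 note: peak over basal fluorescence ratio from a 100 s FLIPR kinetic read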
V1R ag counter – agonists of human V1a receptor, primary screen, counter-screen for OXTR agonist project, fluorescence, CHO-V1R cells; Vasopressin V1a receptor (Homo sapiens), P37288; Fluo-8 calcium fluorescence, agonist mode; 0% DMSO, 100% 3 nM vasopressin; activation, % at 3 µM; hit rate 0.25% among 320,000; AID 2797, 2010;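 active = activation above the mean activation of all tested compounds plus 3 SD, per screening run, cut at about 20% in these data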;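 note: signal is peak over basal fluorescence ratio across a 100 second FLIPR read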
Target sequence (P37288 whole entry, looked up): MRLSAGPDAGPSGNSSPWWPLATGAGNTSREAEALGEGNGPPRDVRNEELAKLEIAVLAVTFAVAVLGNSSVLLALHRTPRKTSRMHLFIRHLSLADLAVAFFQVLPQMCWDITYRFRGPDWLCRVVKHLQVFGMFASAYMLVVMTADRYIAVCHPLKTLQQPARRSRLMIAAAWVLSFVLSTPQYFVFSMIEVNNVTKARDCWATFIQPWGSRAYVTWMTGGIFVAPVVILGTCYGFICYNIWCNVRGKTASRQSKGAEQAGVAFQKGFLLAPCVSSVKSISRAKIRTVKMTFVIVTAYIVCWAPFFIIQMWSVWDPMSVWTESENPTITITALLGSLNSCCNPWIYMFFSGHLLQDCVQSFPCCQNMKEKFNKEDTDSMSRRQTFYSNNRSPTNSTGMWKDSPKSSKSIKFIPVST
TRPN1 ag – zebrafish TRPN1 channel agonists, primary screen, cell-based, HEK293, calcium fluorescence; HEK293 zebrafish TRPN1-YFP, Fluo-8 calcium fluorescence; 100% = response to 87 µM carbachol; transient receptor potential cation channel N1 (TRPN1/NompC), Danio rerio; activation, % at 3 µM; hit rate 0.18% among 220,000;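 active = activation above its plate's cutoff, the mean activation of test wells on that plate plus 3 SD, cut at about 19% in these data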;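 note: 0% = DMSO alone and 100% = 87 µM carbachol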
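Material: zebrafish TRPN1-YFP in HEK293 cells; Doses: single test compound dose, 3 µM nominal, 0.3% DMSO; Timing: dye loading 1 h at 37 °C, then 30 min room temperature; Technique: intracellular calcium fluorescence with Fluo-8; Benchmarks: high carbachol 87 µM, low DMSO alone.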
CRFR2-BP ag – agonists of CRF-BP/CRF-R2 complex, primary screen, cell-based, HEK293, calcium dye fluorescence, uHTS; CRF-binding protein / CRF receptor 2 complex (human); AID 588473, 2011; activation, % at 13.2 µM; calcium dye fluorescence (FLIPR); percent of saturating CRF peptide response; hit rate 0.46% among 350,000;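 active = activation of at least 50%, plus an integration ratio under a set limit after plate pattern correction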;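 note: plate controls were neutral control wells without compound for no effect and CRF at EC100 for full effect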
OXTR agonist cf – human OXTR agonists, confirmation, fluorescence, CHO-OTR cells, triplicate | Fluo-8 calcium fluorescence, agonist | activation, % at 3 µM | AID 434963, 2010 | hit rate 20% among 390 | shares compounds with OXTR ag;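 active = mean activation above about 20% derived from the earlier single-dose screen, limit read from the data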;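 note: peak over minimum fluorescence ratio per well during a 100 second FLIPR read; 0% = DMSO alone and 100% = oxytocin high control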
V1aR counter 3x – V1a receptor agonists, calcium signal, counter-screen for OXTR agonist project, triplicate, fluorescence, CHO-V1R cells; Fluo-8 calcium fluorescence; shares compounds with OXTR ag; activation, % at 3 µM; hit rate 10% among 390; AID 434991, 2010;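 active = mean activation over triplicate exceeds the hit threshold set in the earlier primary screen, cut at about 20% in these data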;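 note: peak over basal fluorescence ratio within a 100 second read; 0% = DMSO alone and 100% = 3 nM vasopressin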
* hit, by the source's call; i = inactive; x = no result shown; ! = not confirmed by another sample.

SMILES	TRPML3 ag	OXTR potentiate	OXTR ag	V1R ag counter	TRPN1 ag	CRFR2-BP ag	OXTR agonist cf	V1aR counter 3x
C=CCn1c(SCCCC)nc(O)cc1=O	0	-9	33*	3	1	-2	1	0
Cc1ccc(C(=O)NC(=S)NNC(=O)c2ccccc2O)cc1	x	-23	22*	11	x	90*	35*	30*
CCOc1ccc(/C=C/C(=O)c2c(O)c3ccccc3oc2=O)cc1	1	-3	-1	1	1	2	x	x
CNc1nc2cc([N+](=O)[O-])c([N+](=O)[O-])cc2nc1NC	9	-11	26*	11	27*	65*	23*	16
CC(=O)Nc1cccc(C(=O)OC(C)C(=O)N2CCc3ccccc32)c1 (configuration not stated)	x	-8	1	1	x	-1	x	x
CN1CCN(CC(=O)c2cc(C(C)(C)C)c(O)c(C(C)(C)C)c2)CC1	x	-7	0	0	x	1	x	x
N#C/C(=C\c1ccc(N2CCOCC2)o1)C(=O)NCCc1ccccc1	14*	-14	21*	19	26*	200*	23*	46*
CN1CCN(C(=S)c2ccc(OCC(=O)Nc3cccc(C(F)(F)F)c3)cc2)CC1	2	-32	20*	13	6	3	9	8
Cc1ccccc1Oc1ccc2c(c1)[C@@H]1C[C@H](N(C)C(=O)c3cccnc3)[C@H]([C@H](C)O)C(=O)N1CC2	x	x	x	x	x	-1	x	x
CN1CCN(CCCN2c3ccccc3Sc3ccc(Cl)cc32)CC1	2	-17	25*!	10	0	i	11	3
CC(c1ccccc1)N1CCC(CNC(=S)Nc2cccc(Cl)c2)C1 (configuration not stated)	3	-16	22*	16	2	2	18	8
OC(c1cc(C(F)(F)F)nc2c(C(F)(F)F)cccc12)C1CCCCN1 (configuration not stated)	x	-16	24*	11	x	18	9	8
Cc1ccc(/C=C2\SC(=O)N(CCNC(=O)C3CSC4(C)CCC(=O)N34)C2=O)cc1 (configuration not stated)	x	-17	4	6	x	-1	x	x
Cc1cccc(NC(=O)C2(c3ccc([N+](=O)[O-])cc3)CCCC2)c1	2	-25	22*	17	8	8	7	3
COc1ccccc1C(=O)N/C(=C/c1ccc(Br)cc1)C(=O)N1CCOCC1	x	x	x	x	x	0	x	x
Cc1cnc(C(=O)OCC(=O)c2ccc(Br)s2)cn1	x	-6	0	0	x	0	x	x
COC(=O)C1=C(C)N(Cc2ccccc2)C(=NCc2ccccc2)N[C@H]1c1cccc(C(F)(F)F)c1	x	-5	22*	10	x	4	12	4
O=C(CN1C(=O)C2C3CC(C(Br)C3Br)C2C1=O)N1CCOCC1 (configuration not stated)	1	-8	2	0	1	0	x	x
COc1ccc(C(CCN2CCCC(C)C2)c2c(OC)cc(OC)c3c(-c4ccccc4)cc(=O)oc23)cc1 (configuration not stated)	x	-12	22*	16	x	48	2	3
Fc1ccc([C@@H]2CCNC[C@H]2COc2ccc3c(c2)OCO3)cc1	1	-10	23*!	13	0	-1	11	7
O=[N+]([O-])c1ccc(CSc2ccc(S(=O)(=O)N3CCCCCC3)cn2)cc1	x	x	x	x	x	0	x	x
COc1ccc(C(=O)CSc2nnc(CNc3ccc(C)cc3C)o2)cc1	1	-22	25*	11	-1	-3	2	3
CN(CCC#N)C(=O)COC(=O)C1c2ccccc2Oc2ccccc21	x	-2	2	1	x	-1	x	x
C=CCN1C=CC(=CC=C(C#N)C#N)C=C1	1	-6	23*	19	3	67*	25*	30*
O=C(CN1CCN(CC(=O)Nc2ccc(OCc3ccccc3)cc2)CC1)Nc1ccc(F)cc1	2	-12	21*	15	1	0	9	9
SMILES	TRPML3 ag	OXTR potentiate	OXTR ag	V1R ag counter	TRPN1 ag	CRFR2-BP ag	OXTR agonist cf	V1aR counter 3x
CCOc1ccc(C2OCCC(C)O2)cc1OC (configuration not stated)	x	x	x	x	x	0	x	x
Cc1ccc(C)c(N(CC(=O)NC2CCCC2)S(=O)(=O)c2ccccc2)c1	x	-13	0	-2	x	-12	x	x
CCOC(=O)c1cnc2c(C)cc(Cl)cc2c1N1CCN(C)CC1	x	-8	3	2	x	1	x	x
O=C(Cn1cc([N+](=O)[O-])ccc1=O)NCc1ccc(Cl)cc1Cl	x	-4	0	4	x	0	x	x
Cc1nc2c(c(=O)c3ccccc3n2C)c(=O)n1C1CCCCCC1	0	-12	20*	12	14	51*	9	2
CC(=O)c1c(C)[nH]c(C(=O)CN2C(=O)NC(C)(c3ccc(C)cc3)C2=O)c1C (configuration not stated)	7	-13	20*	20	17	77*	26*	17
CC(C)Cn1c(N)c(C(=O)COC(=O)c2ccc3c(c2)OCCO3)c(=O)n(C)c1=O	1	-24	20*	13	6	0	9	9
N#Cc1cccc(NC(=O)CSc2ccccc2)c1	1	-9	2	1	0	-6	x	x
CNC(=O)c1c(NC(=O)c2ccco2)sc2c1CCC2	x	-9	-1	-2	x	-7	x	x
O=C(COC(=O)c1ccc(Br)o1)NCc1ccccc1Cl	x	-1	0	-1	x	-4	x	x
COC(C(=O)Nc1ccc(S(=O)(=O)Nc2ccc(F)cc2)cc1)c1ccccc1 (configuration not stated)	6	-10	20*	16	15	12	23*	14
CC(=O)Nc1ccc(NC(=O)C(C)OC(=O)/C(C#N)=C/c2ccc(N(C)C)cc2)cc1 (configuration not stated)	x	-23	20*	16	x	39	13	13
O=C(Oc1ccc(-c2cn3c(n2)SCC3)cc1)c1ccccc1	3	-12	27*	13	11	1	9	8
Cc1cc(OCCOCCNCc2ccccc2)ccc1C(C)C	x	-15	22*	11	x	5	3	1
O=C(CS(=O)(=O)c1cn(Cc2ccc(F)cc2)c2ccccc12)N1CCCCC1	0	-10	0	0	-1	1	x	x

Screening results (PubChem BioAssay)
